The source made the active and inactive calls. No cut-off for these calls is given here.
Target: T1, Indoleamine 2,3-dioxygenase 1 (Homo sapiens, UniProt P14902)
Assay: Inhibition of purified human recombinant IDO
Conditions: not given

SMILES	IC50 [µM]	Activity	Ki [µM]
COc1cccc2c1C(=O)C1=C(OC(C)(C)C=C1)C2=O	2.13	–	–
O=C1C=Cc2ccccc2C1=O [1,2-NAPHTHOQUINONE]	7.1	–	–
CC1(C)C=CC2=C(O1)C(=O)c1ccc(O)cc1C2=O	5.52	–	–
O=C1C=CC(=O)c2c(O)cccc21 [JUGLONE]	1	–	–
CC1(C)OC2=C(C(=O)c3ccccc3C2=O)C(SCc2ccccc2)C1O (cis isomer)	3.45	–	–
Cc1c(SC[C@H](NC(=O)CC[C@H](N)C(=O)O)C(=O)NCC(=O)O)c(O)c2ccccc2c1O	0.34	–	–
COC1C2=C(OC(C)(C)C1O)C(=O)c1ccccc1C2=O (cis isomer)	0.976	–	–
CC1(C)C=CC2=C(O1)C(=O)c1ccccc1C2=O [DEHYDRO-ALPHA-LAPACHONE]	0.214	–	–
CC1=C(SC[C@H](NC(=O)CC[C@H](N)C(=O)O)C(=O)NCC(=O)O)C(=O)c2ccccc2C1=O	0.88	–	–
COc1ccc2c(c1)C(=O)C1=C(OC(C)(C)C=C1)C2=O	3.02	–	–
COC(=O)C1(C)C=CC2=C(O1)C(=O)c1ccccc1C2=O (stereo not given)	0.247	–	–
CC1(C)OC2=C(C(=O)c3ccccc3C2=O)C(OCc2ccccc2)C1O (stereo not given)	1.09	–	–
O=C1C=CC(=O)C=C1	–	inactive	–
CC1(C)OC2=C(C(=O)c3ccccc3C2=O)[C@@H]2O[C@@H]21	4.95	–	–
CC1(C)OC2=C(C(=O)c3ccccc3C2=O)C(O)C1O (stereo not given)	1.5	–	–
COC1C2=C(OC(C)(C)C1O)C(=O)c1ccccc1C2=O (trans isomer)	3.96	–	–
CC1(C)OC2=C(C(=O)c3ccccc3C2=O)C(N2CCOCC2)C1O (trans isomer)	0.361	–	–
CCCCN[C@H]1C2=C(OC(C)(C)[C@H]1O)C(=O)c1ccccc1C2=O	0.13	–	–
O=C1C=C(O)C(=O)c2ccccc21 [LAWSONE]	675	–	–

SMILES	IC50 [µM]	Activity	Ki [µM]
O=C1C=CC(=O)C(c2ccccc2)=C1	–	inactive	–
CC1=CC(=O)C=CC1=O	–	inactive	–
CC1=CC(=O)c2ccccc2C1=O [MENADIONE]	1	–	–
CC1=C(C/C=C(\C)CCC[C@H](C)CCC[C@H](C)CCCC(C)C)C(=O)c2ccccc2C1=O	–	inactive	–
O=c1ccoc2ccccc12	–	inactive	–
CC1(C)C=CC2=C(O1)C(=O)c1cc(O)ccc1C2=O	2.05	–	–
CC1(C)OC2=C(C(=O)c3ccccc3C2=O)C(O)C1Br (stereo not given)	0.512	–	–
O=C1C(Cl)=C(Cl)C(=O)c2ccccc21 [Dichlon]	0.28	–	–
COc1ccc2c(c1)C(=O)C1=C(C=CC(C)(C)O1)C2=O	0.933	–	–
CC1(C)C=CC2=C(O1)C(=O)c1c(O)cccc1C2=O	0.121	–	–
CCCCNC1C2=C(OC(C)(C)C1O)C(=O)c1ccccc1C2=O (trans isomer)	0.082	–	–
CC1(C)C=CC2=C(O1)C(=O)c1cccc(O)c1C2=O	0.19	–	–
CC1(C)OC2=C(C(=O)c3ccccc3C2=O)C(N2CCOCC2)C1O (cis isomer)	1.1	–	–
CC1(C)CCC2=C(O1)C(=O)c1ccccc1C2=O [ALPHA-LAPACHONE]	4.34	–	–
C=CCNC1C2=C(OC(C)(C)C1O)C(=O)c1ccccc1C2=O (trans isomer)	0.186	–	–
CC1(C)OC2=C(C(=O)c3ccccc3C2=O)C(SCc2ccccc2)C1O (trans isomer)	2.12	–	–
COC1=CC(=O)c2ccccc2C1=O [2-Methoxy-1,4-naphthoquinone]	0.72	–	–
CCc1c(C)cc2c(c1O)C(=O)C1=C(C2=O)C(C)(C)C(=O)C(C)(C(=O)OC)O1 (stereo not given)	–	–	0.12
COc1cccc2c1C(=O)C1=C(C=CC(C)(C)O1)C2=O	2.92	–	–

Target: T1, Indoleamine 2,3-dioxygenase 1
Assay: Inhibition of purified human recombinant IDO expressed in TREx cells
Conditions: not given
Method in brief: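 T-REx cells carrying doxycycline-inducible human IDO cDNA are seeded at 20000/well and induced 72 h with doxycycline. They are rinsed, then exposed in triplicate to serial dilutions in phenol red-free DMEM + 10% FBS for 18 h and TCA-fixed. Supernatant kynurenine is read with p-DMAB at 490 nm, corrected for SRB viability. IC50 is taken from a sigmoidal curve.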
Target sequence in this assay (P14902 whole entry): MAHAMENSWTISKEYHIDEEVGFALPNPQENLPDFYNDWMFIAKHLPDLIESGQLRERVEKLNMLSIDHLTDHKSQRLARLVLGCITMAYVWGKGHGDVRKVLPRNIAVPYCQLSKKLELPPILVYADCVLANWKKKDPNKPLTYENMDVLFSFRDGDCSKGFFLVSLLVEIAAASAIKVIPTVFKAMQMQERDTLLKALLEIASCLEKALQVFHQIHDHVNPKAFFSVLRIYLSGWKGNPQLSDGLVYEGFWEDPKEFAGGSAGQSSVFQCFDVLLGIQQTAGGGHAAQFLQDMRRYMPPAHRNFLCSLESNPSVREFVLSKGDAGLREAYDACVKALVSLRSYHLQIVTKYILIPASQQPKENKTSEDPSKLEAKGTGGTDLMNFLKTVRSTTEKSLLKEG

SMILES	IC50 [µM]
CC1(C)C=CC2=C(O1)C(=O)c1c(O)cccc1C2=O	69
CCCCNC1C2=C(OC(C)(C)C1O)C(=O)c1ccccc1C2=O (trans isomer)	87

Tested on: not listed separately
Assay: Cytotoxicity against human TREx cells expressing doxycyclin-inducible IDO assessed as cell viability by SRB assay
Assay type: functional
Conditions: read-out: LD50 (the source's name)
Method in brief: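 T-REx cells with inducible human IDO cDNA, seeded at 20000/well in DMEM + 10% FBS, induced 72 h with 20 ng/mL doxycycline, rinsed, then exposed to serial compound dilutions in phenol red-free DMEM + 10% FBS for 18 h, in triplicate.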

SMILES	CC50 [µM]
CC1=CC(=O)c2ccccc2C1=O [MENADIONE]	126

Tested on: Mus musculus
Assay: Antitumor activity in parous MMTV-Neu transgenic FVB mouse assessed as tumor volume at 25 mg/kg, ip qd for 5 days
Assay type: functional, organism-based
Design: dose 25 mg/kg
Conditions: not given
Method in brief: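 Autochthonous mammary tumors in parous FVB MMTV-Neu mice expressing wild-type rat HER2/Neu. Agent given at 25 mg/kg for 5 consecutive days in the first week; paclitaxel cohorts received 13.3 mg/kg i.v. qd 3×/week over the 2-week treatment period. Read-out is fold change in volume of individual tumors, with mean ± SEM per group.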

SMILES	Activity
CC1=CC(=O)c2ccccc2C1=O [MENADIONE]	Active

Tested on: B16-F10
Assay: Antitumor activity in mouse B16-F10 cells isografted C57BL/6 mouse at 25 mg/kg, ip qd for 5 days
Assay type: functional, organism-based
Design: dose 25 mg/kg
Conditions: not given
Method in brief: (§1)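 Mice given 1 × 10^5 B16-F10 melanoma cells s.c.; i.p. dosing at 25 mg/kg qd 5 days a week begins 7 days later and runs until the experiment ends. Tumors are measured by caliper twice weekly until control tumors reach ~5000 mm3. Data are mean tumor size ± SEM. Treated and untreated groups are compared at study end by two-tailed Mann–Whitney test.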

SMILES	Activity
CC1=CC(=O)c2ccccc2C1=O [MENADIONE]	Active

Tested on: B16-F10
Assay: Antitumor activity in mouse B16-F10 cells isografted athymic NCr-nu/nu mouse at 25 mg/kg, ip qd for 5 days
Assay type: functional, organism-based
Design: dose 25 mg/kg
Conditions: not given
Method in brief: as §1

SMILES	Activity
CC1=CC(=O)c2ccccc2C1=O [MENADIONE]	inactive

Tested on: B16-F10
Assay: Antitumor activity in mouse B16-F10 cells isografted IDO knockout C57BL/6 mouse at 25 mg/kg, ip qd for 5 days
Assay type: functional, organism-based
Design: dose 25 mg/kg
Conditions: not given
Method in brief: as §1

SMILES	Activity
CC1=CC(=O)c2ccccc2C1=O [MENADIONE]	inactive

Reference: ChEMBL document CHEMBL1144666, “Indoleamine 2,3-dioxygenase is the anticancer target for a novel series of potent naphthoquinone-based inhibitors” (J Med Chem, 2008)
